Key:
Glucagon receptor [1] = target: T1, Glucagon receptor (Homo sapiens, UniProt P47871); assay: Inhibitory concentration against binding to the human glucagon receptor (hGR)
Glucagon receptor [2] = target: T1, Glucagon receptor; assay: Inhibitory concentration against cAMP production in hGR-CHO cells; type: functional, cell-based
Method in brief: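 hGR-CHO cells grown to confluency, preincubated 10 min at 37 °C in assay buffer, then 10 min with 100 µM isobutylmethylxanthine. Test compound at 10 nM to 10 µM final, then glucagon at 10 pM final; 15 min incubation. Stopped with 65% ethanol; extracted cAMP measured by SPA assay. DMSO 0.1% control.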

T1 sequence (P47871 whole entry): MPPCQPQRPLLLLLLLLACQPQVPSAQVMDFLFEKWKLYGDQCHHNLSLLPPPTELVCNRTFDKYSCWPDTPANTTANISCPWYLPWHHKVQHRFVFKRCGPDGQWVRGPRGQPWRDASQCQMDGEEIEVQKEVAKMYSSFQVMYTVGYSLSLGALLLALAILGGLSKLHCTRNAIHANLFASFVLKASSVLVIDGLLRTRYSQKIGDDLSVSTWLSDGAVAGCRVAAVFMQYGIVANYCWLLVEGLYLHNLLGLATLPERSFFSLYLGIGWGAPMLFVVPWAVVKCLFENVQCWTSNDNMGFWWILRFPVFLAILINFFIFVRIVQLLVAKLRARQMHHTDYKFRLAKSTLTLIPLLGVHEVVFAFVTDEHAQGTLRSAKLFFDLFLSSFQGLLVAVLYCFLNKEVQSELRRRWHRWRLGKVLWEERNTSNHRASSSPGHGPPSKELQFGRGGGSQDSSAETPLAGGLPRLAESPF

Structure (SMILES) | IC50 (Glucagon receptor [1]) [µM] | IC50 (Glucagon receptor [2]) [nM]
CC(C)=Cc1c(C(C)C)nc(C(C)C)c(CO)c1-c1ccc(F)cc1 | 7 | 2000
C=Cc1c(C(C)C)nc(C(C)C)c(CO)c1-c1ccc(F)cc1 | 6 | 
COC(=O)c1c(C(C)C)nc(C(C)C)c(CO)c1-c1ccc(F)cc1 | 9.5 | 
CCCCCc1c(CC)nc(CC)c(CO)c1-c1ccccc1 | 20 | 
CCCCCc1c(C(C)C)nc(C(C)C)c(C(C)O)c1-c1ccc(F)cc1 (configuration not stated) | 0.3 | 
CCCCCc1c(C)nc(C)c(CO)c1-c1ccccc1 | > 20 | 
CCCCc1c(C(C)C)nc(C(C)C)c(C(C)O)c1-c1ccc(F)cc1 (configuration not stated) | 0.25 | 
CCCCCCc1c(C(C)C)nc(C(C)C)c(CO)c1-c1ccc(F)cc1 | 0.35 | 
CCCCCc1c(C(C)C)nc(C(C)C)c(CO)c1-c1ccc(F)cc1 | 0.7 | 
CCCCCc1c(C(C)C)nc(C(C)C)c(CO)c1-c1ccccc1 | 1.4 | 
CCc1c(C(C)C)nc(C(C)C)c(CO)c1-c1ccccc1 | 1.8 | 
CC(C)c1nc(C(C)C)c(CO)c(-c2ccc(F)cc2)c1CO | > 20 | 
CCc1c(C)nc(C)c(CO)c1-c1ccccc1 | > 20 | 
CCc1nc(CC)c(CO)c(-c2ccccc2)c1CC | > 20 | 
COCc1c(C(C)C)nc(C(C)C)c(CO)c1-c1ccc(F)cc1 | 9 | 
CCCCCc1c(C(C)C)nc(C(C)C)c([C@@H](C)O)c1-c1ccc(F)cc1 (single isomer, unassigned) | 0.15 | 

— ChEMBL document CHEMBL1135047, “Discovery of 5-hydroxyalkyl-4-phenylpyridines as a new class of glucagon receptor antagonists” (Bioorg Med Chem Lett, 2002)
